Source: ChEMBL document CHEMBL2384907, “Identification of substituted pyrimido[5,4-b]indoles as selective Toll-like receptor 4 ligands” (J Med Chem, 2013)

Experiments:
Assay type in all cases: cell-based
[1] = biological target: T1, Toll-like receptor 4 (Mus musculus) (UniProt Q9QUK6); experiment: Activation of mouse TLR4 transfected in HEK293 cells after 18 hrs by SEAP assay relative to N-cyclohexyl-2-(4-oxo-3-phenyl-4,5-dihydro-3H-pyrimido[5,4-b]indol-2-ylthio)acetamide
T1 sequence (whole entry): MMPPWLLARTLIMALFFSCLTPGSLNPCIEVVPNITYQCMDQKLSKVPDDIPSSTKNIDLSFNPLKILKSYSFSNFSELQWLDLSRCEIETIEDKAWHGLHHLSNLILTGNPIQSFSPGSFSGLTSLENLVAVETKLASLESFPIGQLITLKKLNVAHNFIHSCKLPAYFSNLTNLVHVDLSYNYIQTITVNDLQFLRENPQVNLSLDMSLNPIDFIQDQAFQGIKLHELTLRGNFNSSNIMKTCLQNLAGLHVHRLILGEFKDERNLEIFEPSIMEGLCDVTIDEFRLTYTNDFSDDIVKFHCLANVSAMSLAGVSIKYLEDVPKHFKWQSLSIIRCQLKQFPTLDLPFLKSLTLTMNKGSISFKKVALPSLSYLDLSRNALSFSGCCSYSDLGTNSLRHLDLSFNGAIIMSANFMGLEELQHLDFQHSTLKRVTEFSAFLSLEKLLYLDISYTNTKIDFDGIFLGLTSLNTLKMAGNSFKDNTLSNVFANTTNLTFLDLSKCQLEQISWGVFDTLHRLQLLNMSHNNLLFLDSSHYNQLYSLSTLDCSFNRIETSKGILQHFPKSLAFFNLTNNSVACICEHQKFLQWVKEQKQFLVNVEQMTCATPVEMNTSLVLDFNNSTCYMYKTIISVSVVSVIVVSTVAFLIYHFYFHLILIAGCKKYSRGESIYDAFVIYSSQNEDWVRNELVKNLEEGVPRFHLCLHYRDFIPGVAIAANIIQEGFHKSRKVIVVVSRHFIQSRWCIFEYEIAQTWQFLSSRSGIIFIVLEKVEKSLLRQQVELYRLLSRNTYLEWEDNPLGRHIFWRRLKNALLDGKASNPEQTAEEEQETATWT
Method in brief: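 Mouse TLR4 HEK-Blue cells (2.5 × 10^4/well) given titrated doses 312 nM–10 μM for 18 h, 0.5% DMSO vehicle; SEAP at 630 nm. Percent-activity curves, AUC by trapezoid method, normalized to reference hit set at 100. LPS 10 ng/mL control.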

[2] = biological target: Toll-like receptor 4 (Homo sapiens) (UniProt O00206); experiment: Activation of human TLR4 transfected in HEK293 cells after 18 hrs by SEAP assay relative to N-cyclohexyl-2-(4-oxo-3-phenyl-4,5-dihydro-3H-pyrimido[5,4-b]indol-2-ylthio)acetamide; design: concentration or dose not given beside the values
Chain of Toll-like receptor 4 (Homo sapiens) (O00206 whole entry): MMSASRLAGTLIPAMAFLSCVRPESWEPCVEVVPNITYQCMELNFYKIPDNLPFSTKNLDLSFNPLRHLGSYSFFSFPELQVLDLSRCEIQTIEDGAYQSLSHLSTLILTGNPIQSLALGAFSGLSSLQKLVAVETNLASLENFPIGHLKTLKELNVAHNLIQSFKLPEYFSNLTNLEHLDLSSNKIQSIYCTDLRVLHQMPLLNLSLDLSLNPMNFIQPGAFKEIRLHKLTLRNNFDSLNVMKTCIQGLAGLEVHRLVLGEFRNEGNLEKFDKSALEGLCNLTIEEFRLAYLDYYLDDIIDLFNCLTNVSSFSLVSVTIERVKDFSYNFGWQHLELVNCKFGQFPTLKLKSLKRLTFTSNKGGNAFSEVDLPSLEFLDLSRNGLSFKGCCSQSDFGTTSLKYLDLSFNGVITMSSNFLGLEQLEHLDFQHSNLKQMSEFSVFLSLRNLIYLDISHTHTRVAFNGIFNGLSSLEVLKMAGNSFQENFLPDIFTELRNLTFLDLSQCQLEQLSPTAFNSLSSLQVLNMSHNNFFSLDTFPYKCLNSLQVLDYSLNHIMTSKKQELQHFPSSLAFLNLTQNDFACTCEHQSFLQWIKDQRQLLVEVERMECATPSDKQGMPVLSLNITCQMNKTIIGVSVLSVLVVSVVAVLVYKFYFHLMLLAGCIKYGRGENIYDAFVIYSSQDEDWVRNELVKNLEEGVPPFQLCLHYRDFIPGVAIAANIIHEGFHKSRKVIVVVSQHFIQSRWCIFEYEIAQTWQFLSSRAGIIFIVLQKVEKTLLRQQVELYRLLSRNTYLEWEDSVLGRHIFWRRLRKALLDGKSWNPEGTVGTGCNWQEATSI
Method in brief: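 Human TLR4 HEK-Blue cells (2.5 × 10^4/well) given compound at 10 μM for 18 h, 0.5% DMSO vehicle; SEAP in supernatant read at 630 nm, normalized to reference hit set at 100. LPS 10 ng/mL positive control.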

[3] = biological target: Toll-like receptor 4 (Homo sapiens) (UniProt O00206); experiment: Activation of TLR4 in human PBMC cells assessed as AUC of IL8 release at 10 uM after 18 hrs by ELISA relative to N-cyclohexyl-2-(4-oxo-3-phenyl-4,5-dihydro-3H-pyrimido[5,4-b]indol-2-ylthio)acetamide
Method in brief: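 Human PBMC from buffy coats, 1 × 10^6/mL in complete RPMI, 18 h at 37 °C, 5% CO2 with compound at 10 μM; IL-8 in supernatant by ELISA, normalized to reference hit set at 100. LPS 10 ng/mL positive control.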

[4] = biological target: T1, Toll-like receptor 4 (Mus musculus); experiment: Activation of TLR4 in C57BL/6 mouse BMDC cells assessed as AUC of IL6 release after 18 hrs by ELISA relative to N-cyclohexyl-2-(4-oxo-3-phenyl-4,5-dihydro-3H-pyrimido[5,4-b]indol-2-ylthio)acetamide
Method in brief: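 C57BL/6 bone marrow DC, 10^5 cells/well in RPMI-10% FCS, 18 h at 37 °C with titrated doses 312 nM–10 μM; supernatant IL-6 by ELISA. Each curve converted to percent activity (background subtracted, plate-adjusted), AUC by trapezoid method, normalized to reference hit set at 100 per experiment. LPS 10 ng/mL positive control; 0.5% DMSO vehicle.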

[5] = Cytotoxicity against mouse BMDC cells up to 10 uM after overnight incubation by MTT assay
Method in brief: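 BMDC (10^5/well) incubated 18 h with graded concentrations alongside 0.5% DMSO vehicle and MPLA 1 μg/mL; cells lysed after overnight MTT incubation, absorbance 570 nm minus 650 nm reference. Triplicates, mean ± SEM, two independent experiments.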

[6] = biological target: T1, Toll-like receptor 4 (Mus musculus); experiment: Activation of TLR4 in C57BL/6 mouse BMDC cells assessed as AUC of IP10 release at 5 uM after 18 hrs by ELISA relative to N-cyclohexyl-2-(4-oxo-3-phenyl-4,5-dihydro-3H-pyrimido[5,4-b]indol-2-ylthio)acetamide

| Structure (SMILES) | Activity [1] | Activity [2] | Activity [3] | Activity [4] | Activity [6] | Activity [5] |
| --- | --- | --- | --- | --- | --- | --- |
| N#CCn1c2ccccc2c2nc(SCC(=O)NC3CCCCC3)n(-c3ccccc3)c(=O)c21 | 55% | 19% | 30% | 98% | 64% | Non-toxic |
| CCCn1c2ccccc2c2nc(SCC(=O)NC3CCCCC3)n(-c3ccccc3)c(=O)c21 | – | – | – | – | – | Non-toxic |
| O=C(CSc1nc2c3ccccc3nc-2c(O)n1-c1ccccc1)NCC1CCCO1 (stereo not drawn) | 21% | 13% | 8% | < 23% | 54% | – |
| O=C(CSc1nc2c([nH]c3ccccc32)c(=O)n1-c1ccccc1)NC1CCCC1 | 28% | 23% | 5% | 53% | 52% | – |

Now from value to compound, other results behind:

| Activity [1] | Activity [2] | Activity [3] | Activity [4] | Activity [6] | Structure (SMILES) | Activity [5] |
| --- | --- | --- | --- | --- | --- | --- |
| 100% | 92% | 79% | 101% | 99% | Cn1c2ccccc2c2nc(SCC(=O)NC3CCCCC3)n(-c3ccccc3)c(=O)c21 | Non-toxic |
| 4% | 8% | 7% | < 1% | < 1% | CCCCCCNC(=O)CSc1nc2c([nH]c3ccccc32)c(=O)n1-c1ccccc1 | – |
| 1% | < 1% | 5% | < 1% | < 1% | CN(C(=O)CSc1nc2c3ccccc3n(C)c2c(=O)n1-c1ccccc1)C1CCCCC1 | – |
